High-throughput results from PubChem.
Beta cell apopt: inhibitors of cytokine-induced beta cell apoptosis, primary screen, luminescence. INS-1E cytokine-induced death, ATP luminescence, 48 h; percent of positive-control rescue, neutral wells zero. protection from apoptosis, % (concentration not given with the values). 300,000 tested, 0.8% active. AID 435005, 2010;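 active means Every replicate reaches about 75%, or at least half do and their mean reaches it too, limit read from the data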;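 further: 0% = cytokine-treated negative control wells and 100% = positive control rescue; higher means more ATP so stronger rescue from cytokine killing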
CSC inhib: cancer stem cell viability inhibitors, primary screen, luminescence | 300,000 tested, 1.1% active | inhibition, % at 7.5 µM | AID 2717, 2010 | cancer stem cell-like cells viability; in the data active means inhibition above about 75%; tested in HMLE shEcad cells
T cruzi repl: inhibitors of intracellular T. cruzi growth, primary screen, luminescence, NIH3T3 host cells. T. cruzi beta-gal in NIH3T3, 90 h. inhibition, % (test concentration not listed). 300,000 tested, 1.4% active;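 active means mean inhibition across valid replicates above about 55%, limit read from the data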;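 further: signal also drops with host cell toxicity which is not excluded here; 0% = plate median of DMSO wells and 100% = zero luminescence signal; higher percent means less beta-gal luminescence so fewer parasites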
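Material: NIH/3T3 host cells with β-galactosidase reporter T. cruzi; Input: 5,000 host fibroblasts per well; Medium: DMEM, 2% fetal bovine serum; Compound: 50 nL DMSO compound solution per well; Schedule: 3 h host attachment, then at least 90 h co-culture; Detection: luminescent β-galactosidase signal after 60 min lysis.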
PREPL inh: PREPL enzyme inhibitors, primary screen, biochemical, fluorescence polarization; inhibition, % at 5.96 µM; 320,000 tested, 0.68% active; recombinant PREPL, fluorescence polarization activity-based probe; in the data active means inhibition above about 43%;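 further: 0% = enzyme with DMSO and 100% = wells lacking enzyme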
Target sequence (Q4J6C6 whole entry, looked up): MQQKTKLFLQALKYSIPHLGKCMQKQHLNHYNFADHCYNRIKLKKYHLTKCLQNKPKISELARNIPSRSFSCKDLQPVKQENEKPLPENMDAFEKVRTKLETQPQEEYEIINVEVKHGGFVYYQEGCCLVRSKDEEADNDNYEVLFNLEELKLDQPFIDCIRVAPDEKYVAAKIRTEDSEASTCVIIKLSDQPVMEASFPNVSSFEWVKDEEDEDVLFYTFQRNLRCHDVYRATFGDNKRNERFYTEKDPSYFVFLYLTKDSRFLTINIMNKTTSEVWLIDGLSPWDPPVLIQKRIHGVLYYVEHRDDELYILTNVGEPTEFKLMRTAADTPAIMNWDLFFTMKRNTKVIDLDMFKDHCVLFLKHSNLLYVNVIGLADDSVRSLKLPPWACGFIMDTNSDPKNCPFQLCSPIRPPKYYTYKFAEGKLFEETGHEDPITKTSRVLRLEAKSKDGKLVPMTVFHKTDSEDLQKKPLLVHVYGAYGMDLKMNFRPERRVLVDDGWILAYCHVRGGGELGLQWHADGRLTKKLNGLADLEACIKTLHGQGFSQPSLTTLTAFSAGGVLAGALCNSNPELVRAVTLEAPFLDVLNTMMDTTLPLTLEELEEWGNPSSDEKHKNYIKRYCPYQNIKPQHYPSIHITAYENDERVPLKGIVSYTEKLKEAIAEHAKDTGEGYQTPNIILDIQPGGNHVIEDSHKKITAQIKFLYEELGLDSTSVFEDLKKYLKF
CHOP inhibitor: inhibitors of CHOP promoter induction, primary screen, cell-based, unfolded protein response, luciferase reporter; CHO-K1 CHOP-promoter luciferase, tunicamycin-induced, 15-18 h; inhibition, % at 10 µM; 220,000 tested, 3.8% active;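 active means compounds that reduced the stress-induced luciferase reporter signal by more than about 70% of percent inhibition, limit read from the data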;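 further: 0% = tunicamycin plus vehicle and 100% = wells without tunicamycin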
NR3A LBD binder: binders of NR3A ligand-binding domain, primary screen, biophysical, differential scanning fluorimetry, uHTS | Glutamate receptor ionotropic, NMDA 3A (GRIN3A) ligand-binding domain | NR3A LBD differential scanning fluorimetry, Tm shift; 0% = protein alone, 100% = glycine-bound protein | Tm shift relative to glycine control, % at 25 µM | 340,000 tested, 2.5% active | AID 1259313, 2017;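 active means melting temperature shift of at least 10% of the positive control shift, at one fixed dose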
The depositor's hits bear a star; x = no result given. Sampled rows, rich in hits. Any-hit rate of the full collection: about 6.7%.

SMILES	Beta cell apopt	CSC inhib	T cruzi repl	PREPL inh	CHOP inhibitor	NR3A LBD binder
COc1ccc(/C=C2\Oc3cc(OCC(=O)N4CCC[C@H]4CO)ccc3C2=O)c(OC)c1	1	-7	10	9	x	-2
C(=N\NC1=Nc2cccc3cccc1c23)/c1ccccn1	x	x	65*	x	66	-16
CCc1c(C(=O)Nc2ccc(OC)c(Cl)c2)[nH]c(C)c1C(C)=O	0	9	29	28	86*	-9
O=C(O)C1(c2ccccc2)CCN(S(=O)(=O)c2cccc(Cl)c2)CC1	-12	1	-2	8	x	-1
Cc1ccc(Cn2c(=O)sc3ccccc3c2=O)cc1	-1	4	17	10	65	11*
COc1ccc(-c2cc(-c3ccc(OC)cc3)[nH]n2)cc1	-14	x	25	12	50	10
O=C(N=Nc1c(O)n(C2OC(=O)c3ccccc32)c2ccccc12)c1ccc(O)cc1 (centres undefined)	0	-3	-8	5	78*	-1
Cc1cc(N/N=C/c2ccccc2O)c2ccccc2n1	42	22	10	27	x	-8
FC(F)(F)c1cc(CCN2CCNC[C@@H]2Cc2ccccc2)cc(C(F)(F)F)c1	18	77*	38	-61	x	-4
Cc1onc(-c2c(Cl)cccc2Cl)c1C(=O)N=C(N)N1CC(C)OC(C)C1 (centres undefined)	0	-6	-12	-1	7	2
CC(=O)c1cc(C#N)c(SCc2ccccc2)nc1C	2	2	16	0	63	15*
COCCCNC(=O)c1ccc(Cn2c(=O)c3ccccc3n(Cc3cc(C)ccc3C)c2=O)cc1	-1	22	23	-18	3	2
COc1ccc(C(=O)NNc2ccccc2)cc1OC	-9	83*	3	10	17	2
COc1ccc(-c2nn(-c3ccccc3)cc2C(=O)OCC(=O)c2ccc(C)c([N+](=O)[O-])c2)cc1	101*	39	10	4	87*	2
CCN(CC)S(=O)(=O)c1ccc(C)c(C)c1	-4	0	7	9	5	0
CCOC(=O)N1CCC(N2CCCC(C(=O)c3ccc4cc(OC)ccc4c3)C2)CC1 (centres undefined)	-1	23	56*	9	5	2
Cc1ccc(/C=C2\SC(=S)N(CCCC(=O)NNC(=O)c3ccccc3O)C2=O)cc1	-2	-6	18	8	98*	-3
O=C(CCCCCCC(=O)c1ccccc1)c1ccccc1	0	-2	11	-19	55	6
OCCCCNCc1ccc(OCc2ccc(Cl)cc2Cl)cc1	44	91*	60*	39	14	-2
N#CCC(=O)N/N=C/c1cn(Cc2ccc(Cl)cc2Cl)c2ccccc12	8	-10	-4	20	-7	24*
Cn1c(-c2c(N)n(CCCc3ccccc3)c3nc4ccccc4nc23)nc2ccccc21	x	x	71*	x	-4	7
O=C(CN1C(=O)S/C(=C\c2ccccn2)C1=O)Nc1ccccc1	0	-18	x	x	x	0
Cc1ccc(N/N=C2\CS(=O)(=O)N(C)c3ccsc32)cc1	5	9	64*	72*	15	-4
CCCCCCc1ccc(OC(=O)c2ccncc2)cc1	0	10	9	7	x	0
COC(=O)c1ccccc1NC(=O)c1sc(=S)n(C)c1N	-3	-1	4	19	82*	-2
SMILES	Beta cell apopt	CSC inhib	T cruzi repl	PREPL inh	CHOP inhibitor	NR3A LBD binder
COc1ccc(/C(C)=N/NC(=S)NCCc2ccccc2)c(O)c1	51	47	-10	32	x	23*
C=CCNc1nc(S(=O)Cc2ccc(C)cc2)nc2c1CCCC2 (centres undefined)	-4	7	-18	3	-6	-14
COc1ccc(C2CC(c3ccc(C(F)(F)F)cc3)=NN2c2ccc(S(N)(=O)=O)cc2)cc1 (centres undefined)	x	x	x	x	x	107*
O=C(CN(Cc1ccc(Br)cc1)S(=O)(=O)c1ccccc1)NCc1cccnc1	-2	-6	3	2	x	0
CCN(CC)c1ccc(/C=N/NC(=O)CCC(=O)NCc2ccccc2)c(O)c1	98*	82*	27	6	58	0
Nc1nc(C(=O)N2CCOCC2)nn1S(=O)(=O)c1ccc(Cl)cc1	-4	-4	-14	5	-4	1
O=C(NCCCn1ccnc1)Nc1ccc2c(c1)OCO2	0	6	6	20	x	-3
CC1=NN(c2ccccc2)C(=O)/C1=C/c1cccs1	x	-1	0	3	2	2
CCN(C[C@H]1N[C@@](C)(C(=O)OC)[C@H]2C(=O)N(Cc3ccccc3)C(=O)[C@@H]12)C(=O)c1ccc(C)cc1	x	x	x	-4	x	1
C/C(=N/NC(=O)c1ccc(C(C)(C)C)cc1)c1ccccn1	111*	60	40	7	x	-4
Cn1cc(CNCc2ccc(OC(F)(F)F)cc2)c(-c2ccc3c(c2)OCCO3)n1	142*	30	-6	7	61	-1
Nc1ccc(-c2nc3ccc([N+](=O)[O-])cc3[nH]2)cc1	4	3	-11	18	6	25*
Cn1c2c(c(=O)n(C)c1=O)C(C(F)(F)F)(C(F)(F)F)N=C(CCC1CCCCC1)N2	16	10	1	3	60	-7
O=[N+]([O-])c1cc(-c2nnc(C34CC5CC(CC(C5)C3)C4)o2)cc([N+](=O)[O-])c1	x	48	57*	4	20	2
COc1ccc2nc(NC(=O)c3ccc(NC(=O)C4CCCO4)cc3)sc2c1 (centres undefined)	9	18	-21	12	x	20*
CC(=O)c1ccc(NC(=O)CSC2=NS(=O)(=O)c3cc(Cl)ccc3N2)cc1	-11	8	0	-4	x	12*
S=C(NCCc1ccccc1)Nc1ccc(Br)cc1	0	-3	13	-6	19	33*
O=[N+]([O-])c1ccc(COc2cccc(CN3CCCCC3)c2)cc1	x	x	x	x	x	-2
COc1ccc(C=NNc2nc3ccccc3s2)cc1	x	x	x	x	x	33*
COc1cc(OC)cc(C(=O)NC2CC(C)(C)NC(C)(C)C2)c1	-2	-4	-19	5	x	-2
CCCC(=O)Nc1ccc(-c2nc3cc(C)c(C)cc3o2)c(O)c1	3	4	7	15	-34	4
OCC1OCOC2C(CO)OCOC12 (centres undefined)	x	x	x	x	x	-4
